# Assay results: PubChem BioAssay
# The other results are listed elsewhere or left out. Unmarked numbers belong to inactive results. The source made the active and inactive calls.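 How the source made its calls, unless noted: active means inhibition reaching about 45% at 4 µM in either replicate (limit read from the data); inactive means the rest.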
# How the values were obtained:
# [1] = PMA/ionomycin-induced NF-kB reporter inhibitors, Jurkat retest, confirmation, T-cell NF-kB inhibitor project, cell-based, luminescence, single concentration (AID 435020); details: Jurkat NF-kB luciferase, 16 h, at 4 µM, hits give high values;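 further: plate controls were PMA/ionomycin stimulated DMSO wells for no effect and unstimulated DMSO wells for full effect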
# [2] = target: Sentrin-specific protease 8 (Homo sapiens) (UniProt Q96LD8); assay: SENP8 protease inhibitors, retest, confirmation, biochemical, luminescence, single concentration (AID 488912;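 active means mean inhibition across replicates above about 50%, limit read from the data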); details: Recombinant SENP8, Z-RLRGG-aminoluciferin luminescence, 60 min; at 12.5 µM; hits give high values
# [3] = target: Sentrin-specific protease 6 (Homo sapiens) (UniProt Q9GZR1); assay: SENP6 protease inhibitors, confirmation, biochemical, luminescence, single concentration (AID 488915;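 active means mean inhibition above about 50% in the one-dose retest, limit read from the data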); details: recombinant SENP6, Z-RLRGG-aminoluciferin luminescence; at 12.5 µM; hits give high values
# [4] = target: Sentrin-specific protease 7 (Homo sapiens) (UniProt Q9BQF6); assay: SENP7 protease inhibitors, retest, confirmation, biochemical, luminescence, single concentration (AID 488917;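 active means mean inhibition above about 50% in the one-dose retest, limit read from the data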); details: recombinant SENP7, Z-RLRGG-aminoluciferin luminescence, 40 min; at 12.5 µM; hits give high values
# [5] = target: Caspase-3 (Homo sapiens) (UniProt P42574); assay: caspase-3 protease inhibitors, confirmation, selectivity assay for SENP inhibitor project, biochemical, single concentration (AID 488918;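 active means mean inhibition above about 50%, limit read from the data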;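 further: plate controls were enzyme with DMSO for no effect and wells without caspase-3 for full effect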); details: purified caspase-3, Z-DEVD-aminoluciferin luminescence, 60 min; at 12.5 µM; hits give high values
# [6] = luciferase luminescence interference by compounds, confirmation, artefact control for SENP inhibitor project, biochemical, single concentration, SENP8 reaction pre-completed (AID 488919;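 active means mean inhibition above about 50% when retested at one dose, limit read from the data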;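 further: plate controls were DMSO wells with completed reaction for no effect and substrate without enzyme for full effect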); details: Pre-incubated SENP8/Z-RLRGG-aminoluciferin, at 12.5 µM, hits give high values
# [7] = activators of apoptotic CHOP UPR arm, confirmation, cell-based, CHO-CHOP luciferase reporter, single concentration (AID 463112; in the data active means activation above about 33%;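 further: 0% = DMSO wells and 100% = tunicamycin 10 µg/mL wells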); details: CHO-CHOP cells, CHOP-luciferase reporter luminescence; at 10 µM; hits give high values; percent of tunicamycin response, DMSO as zero
# Method in brief: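 Assay system: CHO cells stably carrying a CHOP-driven luciferase reporter. Timing: 6 h compound treatment, 37 °C. Detection: luciferase luminescence measured with Steady-Glo reagent. Benchmarks: high control tunicamycin 10 µg/mL, low control DMSO.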
# Sequence of Sentrin-specific protease 6 (Homo sapiens) (Q9GZR1 628-1112 limits assumed): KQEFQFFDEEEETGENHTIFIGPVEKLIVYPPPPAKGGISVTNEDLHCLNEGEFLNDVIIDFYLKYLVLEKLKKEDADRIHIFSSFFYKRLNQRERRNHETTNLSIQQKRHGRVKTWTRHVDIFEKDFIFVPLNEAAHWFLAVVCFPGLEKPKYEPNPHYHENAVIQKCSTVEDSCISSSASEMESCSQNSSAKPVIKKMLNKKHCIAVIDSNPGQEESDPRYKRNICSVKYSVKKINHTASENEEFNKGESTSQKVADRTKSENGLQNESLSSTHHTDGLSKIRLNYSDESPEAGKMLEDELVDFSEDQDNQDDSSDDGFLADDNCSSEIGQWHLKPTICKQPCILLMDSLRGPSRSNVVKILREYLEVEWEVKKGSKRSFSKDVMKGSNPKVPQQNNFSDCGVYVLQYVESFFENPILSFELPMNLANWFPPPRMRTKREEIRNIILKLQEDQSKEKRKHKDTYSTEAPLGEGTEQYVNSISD
# Sequence of Sentrin-specific protease 7 (Homo sapiens) (Q9BQF6 706-1050 limits assumed): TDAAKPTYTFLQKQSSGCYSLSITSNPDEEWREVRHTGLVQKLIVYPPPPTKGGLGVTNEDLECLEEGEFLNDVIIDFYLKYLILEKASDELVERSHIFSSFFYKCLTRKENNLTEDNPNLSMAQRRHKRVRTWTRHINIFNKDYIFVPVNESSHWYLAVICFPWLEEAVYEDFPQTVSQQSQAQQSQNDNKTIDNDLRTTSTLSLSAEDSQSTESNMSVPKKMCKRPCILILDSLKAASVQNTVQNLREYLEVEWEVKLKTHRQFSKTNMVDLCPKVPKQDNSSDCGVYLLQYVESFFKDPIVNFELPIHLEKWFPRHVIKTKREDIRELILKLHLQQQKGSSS
# Sequence of Sentrin-specific protease 8 (Homo sapiens) (Q96LD8 whole entry, looked up): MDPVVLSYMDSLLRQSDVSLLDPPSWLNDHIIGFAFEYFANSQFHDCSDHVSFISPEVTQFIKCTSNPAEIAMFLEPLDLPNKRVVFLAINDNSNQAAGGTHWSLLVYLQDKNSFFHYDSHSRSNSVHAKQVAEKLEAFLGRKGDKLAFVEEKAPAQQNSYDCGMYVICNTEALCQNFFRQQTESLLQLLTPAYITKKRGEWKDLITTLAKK
# Sequence of Caspase-3 (Homo sapiens) (P42574 28-227 limits assumed): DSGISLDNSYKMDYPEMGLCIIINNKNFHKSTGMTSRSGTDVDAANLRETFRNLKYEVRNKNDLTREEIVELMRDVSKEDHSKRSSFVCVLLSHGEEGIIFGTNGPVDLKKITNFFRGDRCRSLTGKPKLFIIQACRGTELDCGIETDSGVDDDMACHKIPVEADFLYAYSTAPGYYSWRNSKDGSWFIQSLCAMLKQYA
smiles,measurement,setting,value
CCCOC(=O)c1[nH]c2c(c1C)C(=O)CC(c1cccs1)C2 (configuration not stated),inhibition,[1],52.4% (active)
COc1ccc(C)c(Cn2c(-c3nonc3N)nc3ccccc32)c1,inhibition,[1],44.8%
COc1ccc(-n2ncc3c(N4CCc5ccccc54)ncnc32)cc1,inhibition,[1],-93.4%
COc1ccc(Nc2nc(-c3ccccc3)cs2)cc1,inhibition,[1],-140%
same,inhibition,[2],49.3%
same,inhibition,[3],89.6% (active)
same,inhibition,[4],100% (active)
same,inhibition,[5],83.7% (active)
same,inhibition,[6],53.8% (active)
Cn1c(-c2ccc(C(=O)c3ccccc3)s2)nc2ccccc21,inhibition,[1],-108%
same,inhibition,[2],0%
same,inhibition,[3],11.3%
same,inhibition,[4],17.8%
same,inhibition,[5],23%
same,inhibition,[6],8.8%
O=[N+]([O-])c1ccc2oc(-c3cccc(O)c3)nc2c1,inhibition,[1],-113%
same,inhibition,[2],90.4% (active)
same,inhibition,[3],90.4% (active)
same,inhibition,[4],99% (active)
same,inhibition,[5],85.8% (active)
same,inhibition,[6],84.4% (active)
Cc1cc(=O)oc2cc(OCC3CC(c4ccccc4Cl)=NO3)ccc12 (configuration not stated),inhibition,[1],54.6% (active)
Oc1ccc(/C=N/Nc2ccc(C(F)(F)F)cn2)cc1O,inhibition,[1],-7.8%
same,activation,[7],68.9% (active)
Cc1ccc2cc3cc(C(=O)N4CCCCCC4)oc3nc2c1,inhibition,[1],-90.9%
same,inhibition,[2],41.9%
same,inhibition,[3],47.9%
same,inhibition,[4],79.7% (active)
same,inhibition,[5],62.2% (active)
same,inhibition,[6],47.7%
Cc1ccc(O)c(NC(=O)COc2cc(C)ccc2C)c1,inhibition,[1],0.55%
COc1ccc(-n2nnnc2-c2nc3ccccc3s2)cc1,inhibition,[1],-67.2%
same,inhibition,[2],17.5%
same,inhibition,[3],26.7%
same,inhibition,[4],4.7%
same,inhibition,[5],35.5%
same,inhibition,[6],1.6%
